Source: ChEMBL document CHEMBL1148040, “New lignans from Anogeissus acuminata with HIV-1 reverse transcriptase inhibitory activity” (J Nat Prod, 1994)
≈ marks a conversion by molar mass, not a printed value.

What was measured:
[1] = molecular target: T1, Human immunodeficiency virus type 1 reverse transcriptase (Human immunodeficiency virus 1, UniProt Q72547); test: Inhibition of HIV1 reverse transcriptase
Procedure, shortened: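 HIV-1 RT inhibition was measured by a previously published method. Each value is the mean of three experiments, each run in duplicate. Test levels reached 250 µg/ml in the assay mixture.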

[2] = molecular target: Human immunodeficiency virus type 1 reverse transcriptase (Human immunodeficiency virus 1) (UniProt Q72547); test: Inhibition of HIV1 reverse transcriptase at 20 ug/ml
Procedure, shortened: (§1)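 HIV-1 reverse transcriptase inhibition, run by an assay procedure the authors described earlier. Each test concentration was run in duplicate in three separate experiments, and the reported value is the average of the three experiments.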

[3] = Cytotoxicity against human KBV1 cells in absence of vinblastine; assay type: functional; settings: KB-V1, read-out: ED50 (the source's name)
A-431 = test: Cytotoxicity against human A431 cells; assay type: functional; settings: read-out: ED50 (the source's name)
[4] = molecular target: Human immunodeficiency virus type 1 reverse transcriptase (Human immunodeficiency virus 1) (UniProt Q72547); test: Inhibition of HIV1 reverse transcriptase at 80 ug/ml; procedure, shortened: as §1
[5] = molecular target: Human immunodeficiency virus type 1 reverse transcriptase (Human immunodeficiency virus 1) (UniProt Q72547); test: Inhibition of HIV1 reverse transcriptase at 40 ug/ml; procedure, shortened: as §1
[6] = Inhibition of HIV2 reverse transcriptase; design: species or system Human immunodeficiency virus 2
[7] = Cytotoxicity against human BC1 cells; assay type: functional; settings: read-out: ED50 (the source's name)
[8] = Cytotoxicity against human KBV1 cells in presence of vinblastine; assay type: functional; settings: KB-V1, read-out: ED50 (the source's name)
[9] = Cytotoxicity against human Col1 cells; assay type: functional; settings: read-out: ED50 (the source's name)
Lu1 = test: Cytotoxicity against human Lu1 cells; assay type: functional; settings: read-out: ED50 (the source's name)
LNCaP = test: Cytotoxicity against human LNCAP cells; assay type: functional; settings: read-out: ED50 (the source's name)
KB = test: Cytotoxicity against human KB cells; assay type: functional; settings: read-out: ED50 (the source's name)
[10] = molecular target: Human immunodeficiency virus type 1 reverse transcriptase (Human immunodeficiency virus 1) (UniProt Q72547); test: Inhibition of HIV1 reverse transcriptase at 100 ug/ml; procedure, shortened: as §1
SK-MEL-2 = test: Cytotoxicity against human SK-MEL-2 cells; assay type: functional; settings: read-out: ED50 (the source's name)
ZR-75-1 = test: Cytotoxicity against human ZR-75-1 cells; assay type: functional; settings: read-out: ED50 (the source's name)
P388 = test: Cytotoxicity against mouse P388 cells; assay type: functional; settings: read-out: ED50 (the source's name)
[11] = Cytotoxicity against human U373 cells; assay type: functional, U-373MG ATCC; settings: U373 MG, read-out: ED50 (the source's name)
[12] = molecular target: Human immunodeficiency virus type 1 reverse transcriptase (Human immunodeficiency virus 1) (UniProt Q72547); test: Inhibition of HIV1 reverse transcriptase at 200 ug/ml; procedure, shortened: as §1
HT-1080 = test: Cytotoxicity against human HT1080 cells; assay type: functional; settings: read-out: ED50 (the source's name)
[13] = molecular target: Human immunodeficiency virus type 1 reverse transcriptase (Human immunodeficiency virus 1) (UniProt Q72547); test: Inhibition of HIV1 reverse transcriptase at 250 ug/ml; procedure, shortened: as §1
[14] = molecular target: T1, Human immunodeficiency virus type 1 reverse transcriptase; test: Inhibition of drug-resistant HIV1 reverse transcriptase
[15] = molecular target: Human immunodeficiency virus type 1 reverse transcriptase (Human immunodeficiency virus 1) (UniProt Q72547); test: Inhibition of HIV1 reverse transcriptase at 150 ug/ml; procedure, shortened: as §1
[16] = molecular target: Human immunodeficiency virus type 1 reverse transcriptase (Human immunodeficiency virus 1) (UniProt Q72547); test: Inhibition of HIV1 reverse transcriptase at 60 ug/ml; procedure, shortened: as §1

Row | Compound | IC50 [1] | inhibition [2] | EC50 [3] | EC50 (A-431) | inhibition [4] | IC50 ([1]; read-out: IC50 (converted)) | inhibition [5] | EC50 [7] | EC50 [8] | EC50 [9] | EC50 (Lu1) | EC50 (LNCaP) | EC50 (KB) | inhibition [10] | EC50 (SK-MEL-2) | EC50 (ZR-75-1) | EC50 (P388) | EC50 [11] | inhibition [12] | EC50 (HT-1080) | further results
1 | COc1cc(C[C@@H](CO)[C@H](CO)Cc2ccc(O)c(OC)c2)ccc1O [(+)-SECOISOLARICIRESINOL] | Not Active | – | – | – | – | – | – | – | – | – | – | – | – | – | – | – | – | – | – | – | –
2 | C=C(Cc1ccc2c(c1)OCO2)C(=C)Cc1ccc(O)cc1O [ANOLIGNAN A] | – | 4.1% | > 20 µg/mL | > 20 µg/mL | 68.3% | 195 µM | 33.8% | 4.3 µg/mL (≈ 13.9 µM) | > 20 µg/mL | 16.8 µg/mL (≈ 54.1 µM) | 15.8 µg/mL (≈ 50.9 µM) | 10.8 µg/mL (≈ 34.8 µM) | > 20 µg/mL | 73.9% | 7.6 µg/mL (≈ 24.5 µM) | 6.1 µg/mL (≈ 19.7 µM) | > 20 µg/mL | 13.5 µg/mL (≈ 43.5 µM) | 92.8% | 13.1 µg/mL (≈ 42.2 µM) | IC50 [6]: 156.9 µg/mL (≈ 506 µM); inhibition [13]: 97.4%; IC50 [14]: 342 µM; inhibition [15]: 80.8%; inhibition [16]: 51.5%
3 | C=C(Cc1ccc(O)cc1)C(=C)Cc1ccc(O)cc1 [ANOLIGNAN B] | – | 10% | > 20 µg/mL | > 20 µg/mL | 20.9% | 4020 µM | 17.7% | 5.1 µg/mL (≈ 19.1 µM) | > 20 µg/mL | 18 µg/mL (≈ 67.6 µM) | 11.1 µg/mL (≈ 41.7 µM) | 8.7 µg/mL (≈ 32.7 µM) | > 20 µg/mL | 27.4% | 19 µg/mL (≈ 71.3 µM) | > 20 µg/mL | 1 µg/mL (≈ 3.75 µM) | 5.7 µg/mL (≈ 21.4 µM) | 32.9% | 4.7 µg/mL (≈ 17.6 µM) | inhibition [15]: 31.2%; inhibition [16]: 25.5%
4 | C[C@@H]1[C@H](C)[C@H](c2ccc(O)cc2)O[C@@H]1c1ccc(O)cc1 [ANOLIGNAN C] | Not Active | – | > 20 µg/mL | > 20 µg/mL | – | – | – | > 20 µg/mL | > 20 µg/mL | 16.8 µg/mL (≈ 59.1 µM) | 15.8 µg/mL (≈ 55.6 µM) | 10.8 µg/mL (≈ 38 µM) | > 20 µg/mL | – | 7.6 µg/mL (≈ 26.7 µM) | 6.1 µg/mL (≈ 21.5 µM) | > 20 µg/mL | 18.5 µg/mL (≈ 65.1 µM) | – | 13.1 µg/mL (≈ 46.1 µM) | –
